# Among all 290,000 compounds or so, about 1,600 (0.55%) were called active.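 Rule for the calls: active = inhibition above the mean of all tested compounds plus 3 SD, set per campaign (cut at about 35% in these data); inactive = the rest.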 This excerpt belongs to a sample that is enriched for actives.
# System: Hepatitis C virus NS3 helicase
# Experiment: inhibitors of HCV NS3 helicase, primary screen, biochemical, Cy5 molecular beacon fluorescence (AID 1800);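 note: 0% = DMSO wells and 100% = thioflavine S control wells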
# Settings: NS3 helicase DNA unwinding, at 10.9 µM, active compounds read high
# Summary of the method: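 Control set: DMSO versus 110 µM thioflavine S; Material: NS3 helicase fragment of HCV; Measured by: Cy5 fluorescence at 0 and 60 min, beacon hairpin quenching; Read-out basis: percent inhibition from t60/t0 fluorescence ratio; Times: reaction time 60 min, 25 °C; Repeats: single replicate; Compound dosing: single dose, 10.9 µM nominal final, DMSO 0.8% final.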
row,Structure (SMILES),inhibition
1,Cc1ccc(C(CC(=O)O)Nc2nc(N3CCCCC3)nc(N3CCCCC3)n2)cc1 (centres undefined),46.7% (active)
2,N#C/C=C(/c1ccc(F)cc1)N1CCOCC1,40.5% (active)
3,CNc1nnc(-c2ccco2)s1,-1.81% (inactive)
4,O=C(Nc1ccc(N2CCOCC2)cc1)c1ccc(-c2ccccc2[N+](=O)[O-])o1,-10.2% (inactive)
5,Cc1ccc(-c2ccnc3[nH]n(-c4ccccc4)c(=O)c23)cc1,15.7% (inactive)
6,O=C(Nc1ccccc1)C1CCN(C(=O)c2ccc(Br)cc2)CC1,-8.93% (inactive)
7,COc1ccc(/C=C/C(=O)c2ccc(OC)cc2O)cc1,-6.12% (inactive)
8,O=Cc1c(NCCc2cccc(F)c2)c2ccccc2[nH]c1=O,0.14% (inactive)
9,O=C(Oc1ccc([N+](=O)[O-])cc1)c1ccc(Cl)c(S(=O)(=O)N2CCCCC2)c1,7.15% (inactive)
10,Cc1[nH]n(C(N)=S)c(=O)c1N=Nc1ccc(Cl)cc1Cl,44.7% (active)
11,CC(=O)Nc1ccc(Nc2c3ccccc3nc3ccccc23)cc1,38.4% (active)
12,O=C(CNc1cccc(S(=O)(=O)N2CCCCC2)c1)Nc1ccccc1F,-2.03% (inactive)
13,CN(Cc1ccc(F)cc1)C(=O)COc1ccc2ccccc2c1,-17.8% (inactive)
14,CCOc1ccc(C(C(=O)NCCOC)N(CCOC)C(=O)CCC(=O)Nc2ccccn2)cc1 (centres undefined),38.9% (active)
15,CC(C)c1ccc(S(=O)(=O)N2CCN(C(=O)c3ccc(N4CCCC4)c([N+](=O)[O-])c3)CC2)cc1,-8.12% (inactive)
16,O=S(=O)(Nc1ccc2nc(-c3ccco3)[nH]c2c1)c1ccccc1,-5.98% (inactive)
17,O=C(OCC1O[C@@H](OC(=O)c2cc(O)c(O)c(O)c2)[C@@H](OC(=O)c2cc(O)c(O)c(O)c2)[C@@H](OC(=O)c2cc(O)c(O)c(O)c2)[C@@H]1OC(=O)c1cc(O)c(O)c(O)c1)c1cc(O)c(O)c(O)c1 (some centres undefined),63.6% (active)
18,COc1ccc(C)cc1N(CC(=O)N1CCCC1)S(=O)(=O)c1ccccc1,21% (inactive)
19,Brc1ccc(CSc2ccc(-c3ccco3)nn2)cc1,3.25% (inactive)
20,Cc1cc(N2C(=O)C(O)=C(C(=O)c3ccc(C)o3)C2c2ccc(OCc3ccccc3)cc2)no1 (centres undefined),87.7% (active)
21,Cc1c(NC(=O)Nc2cccc([N+](=O)[O-])c2)c(=O)n(-c2ccccc2)n1C,4.3% (inactive)
22,CCN(CCCNC(=O)c1ccc2c(c1)NC(=O)CN2C)c1cccc(C)c1,2.74% (inactive)
23,CSc1c(SCc2ccccc2)cnn(Cc2ccccc2)c1=O,48.3% (active)
24,CC(=O)O[C@H]1c2ccccc2-c2ccccc2[C@@H]1OC(C)=O,13.1% (inactive)

row,Structure (SMILES),inhibition
1,CC(=O)N/N=C/c1cc2c(cc1[N+](=O)[O-])OCO2,3.66% (inactive)
2,O=C(C1=C(O)C(=O)N(Cc2ccccc2)C1c1ccco1)c1ccco1 (centres undefined),17.3% (inactive)
3,COc1ccc(NC(=O)CC2C(=O)NC3CCCCC3N2C(=O)c2ccc(F)cc2)cc1 (centres undefined),-15.6% (inactive)
4,O=C(CSC(=S)N1CCCCC1)c1c(F)cccc1F,4.19% (inactive)
5,O=C(NCc1ccccc1)C(=O)NCC1OCCN1S(=O)(=O)c1ccc(Br)cc1 (centres undefined),-0.44% (inactive)
6,Cc1ccccc1CCNC(=O)C1CCC(=O)N(Cc2ccc(Cl)cc2)C1 (centres undefined),-13.2% (inactive)
7,COc1ccc(/C=C(\NC(=O)c2ccc(OCC(C)C)cc2)C(=O)OCc2ccco2)cc1,43.7% (active)
8,O=c1c(-c2ccccc2Cl)c[nH]n1-c1ccccc1,3.07% (inactive)
9,COC(OC)c1ccnc(SCc2ccccc2Cl)n1,-11.3% (inactive)
10,Cc1ccc(N2NC(=O)/C(=C/C=C/c3ccco3)C2=O)cc1C,31.6% (inactive)
11,Cc1ccc(S(=O)(=O)NCC(=O)N(CC(=O)NCC2CCCO2)c2cccc(F)c2)cc1 (centres undefined),-2.87% (inactive)
12,O=C(C1=C(O)C(=O)N(Cc2ccccc2)C1c1cccnc1)c1ccco1 (centres undefined),-5.86% (inactive)
13,CN(C)c1ccnc2sc3c(=O)n(-c4ccc(Cl)cc4)cnc3c12,3.7% (inactive)
14,COc1ccc(CN(C)C(C)C(=O)NC2CCCc3ccccc32)cc1 (centres undefined),-16.3% (inactive)
15,COc1cccc(NCCC(=O)c2cccc([N+](=O)[O-])c2)c1,2.63% (inactive)
16,CC1(C)NC(=O)N(CCCCSc2ccc(Cl)cc2)C1=O,-1.4% (inactive)
17,CN(C)S(=O)(=O)c1cccc(-c2nn(-c3ccccc3)cc2/C=C2\SC(=S)N(CC(=O)O)C2=O)c1,9.49% (inactive)
18,O=C1/C(=C/c2cccs2)CCc2ccccc21,-2.06% (inactive)
19,O=C(Nc1ccccc1C(=O)N1CCCCC1)c1ccco1,5.37% (inactive)
20,O=C1NN(c2ccccc2)C(=O)/C1=C/c1ccc(-c2cccc(C(=O)O)c2)o1,54.3% (active)
21,CCC(NC(=O)C1CCCC1)c1ccc(C)cc1 (centres undefined),1.79% (inactive)
22,NC(=O)c1sc2nc3c(c(-c4ccccc4)c2c1N)CCC3,1.99% (inactive)
23,O=[N+]([O-])c1ccc2c(c1)Nc1nc3ccccc3nc1N2,3.43% (inactive)
24,Cc1cccc(N2CCN(C(C)C(=O)N3CCc4ccccc43)CC2)c1C (centres undefined),-14.8% (inactive)

row,Structure (SMILES),inhibition
1,O=C1/C(=C\c2ccsc2)NC(=S)N1c1ccccc1,11% (inactive)
2,CN1CCN(C(=O)c2cnn(-c3ccccc3)c2NC(=O)c2ccc([N+](=O)[O-])cc2)CC1,5.97% (inactive)
3,CC(=O)Oc1cccc(N2C(=O)CC(Nc3ccc(N4CCOCC4)cc3)C2=O)c1 (centres undefined),48.2% (active)
4,Cc1cccc(C)c1-n1c(C)cc(/C=C2\C(=O)NN(c3ccccc3)C2=O)c1C,9.92% (inactive)
5,CC(=O)N1CCC(C(=O)Nc2nc(-c3ccccc3)ns2)CC1,1.62% (inactive)
6,CC(C)(COC(=O)Nc1ccccc1)COC(=O)Nc1ccccc1,-7.99% (inactive)
7,COc1ccc(C(=O)CC(=O)C(=O)Nc2cc([N+](=O)[O-])ccc2OC)cc1,12.6% (inactive)
8,COCC(C)n1c(C)cc(C(=O)COc2ccc(C)nc2[N+](=O)[O-])c1C (centres undefined),2.44% (inactive)
9,CC1=NN(c2ccc(Cl)c(C(=O)O)c2)C(=O)/C1=C/c1ccc(-c2ccccc2[N+](=O)[O-])o1,43.5% (active)
10,CN1C/C(=C/c2cccs2)C(=O)/C(=C\c2cccs2)C1,9.92% (inactive)
11,COc1ccc(C(=O)NC2CCN(C(=S)NCCc3ccccc3)CC2)cc1,0.36% (inactive)
12,O=C(Cc1ccccc1)NC(=S)Nc1ccc(N2CCCCC2)cc1,-1.95% (inactive)
13,CC1Sc2ccc(S(=O)(=O)CCC(=O)NCc3ccccc3Cl)cc2NC1=O (centres undefined),8.3% (inactive)
14,O=C(CSc1ccc(-c2ccco2)nn1)Nc1cccc(F)c1,20.3% (inactive)
15,Cc1ccc(S(=O)(=O)Oc2ccc(/C=N/NC(=O)c3ccncc3)cc2)cc1,-3.55% (inactive)
16,CCOc1ccccc1/C=c1\sc2nc(-c3ccco3)nn2c1=O,27.9% (inactive)
17,CCNC(=O)CC1C(=O)N(c2ccc(OC)cc2)C(=O)N1CCOC (centres undefined),1.88% (inactive)
18,CCC(NC(=O)c1ccccc1NC(=O)c1ccccc1)C(=O)NNC(=O)CSc1nc2ccccc2o1 (centres undefined),-3.35% (inactive)
19,Cc1nn2c(c1-c1ccccc1)N=C(c1ccco1)CC2c1ccccc1 (centres undefined),39.1% (active)
20,O=C(Nc1ccc2nccnc2c1)c1ccco1,-0.83% (inactive)
21,Cc1ccc(S(=O)(=O)N/N=C\c2cc3c(cc2[N+](=O)[O-])OCO3)cc1,54.2% (active)
22,O=C(O)c1ccc(/C=N/Nc2nc(N3CCCCC3)nc(N3CCCCC3)n2)cc1,3.13% (inactive)
23,CC(OC(=O)c1ccccc1N1C(=O)C2C3CCC(C3)C2C1=O)C(=O)c1ccccc1 (centres undefined),1.1% (inactive)
24,O=C(N/N=C/c1ccc([N+](=O)[O-])o1)c1cn(-c2ccccc2)nc1-c1ccc(F)cc1,37% (active)

row,Structure (SMILES),inhibition
1,COc1ccc(NC(=O)CN2C(=O)CSc3ccc(S(=O)(=O)N4CCC(C)CC4)cc32)cc1,-2.68% (inactive)
2,COc1ccc(NC(=O)CSc2ccc(-c3ccco3)nn2)c(OC)c1,36.8% (active)
3,Cc1ccc(C(=O)COC(=O)CCN2C(=O)C3C4CCC(C4)C3C2=O)cc1C (centres undefined),19.3% (inactive)
4,COC(=O)c1ccc(/C=C2/C(=O)Oc3ccccc32)cc1,4.46% (inactive)
5,O=C1c2ccccc2S(=O)(=O)N1Cc1c(F)cccc1Cl,0.54% (inactive)
6,CCOC(=O)C1Sc2[nH]c(=O)sc2C(c2ccc(Cl)cc2)C1C(=O)OCC (centres undefined),17.4% (inactive)
7,COc1cc(C2C(C(=O)c3ccco3)=C(O)C(=O)N2c2cc(C)on2)ccc1OCc1ccccc1 (centres undefined),43.6% (active)
8,COCCNC(=O)C(c1ccc(C)cc1)N(C(=O)CCC(=O)Nc1ccccn1)c1cccc(C)c1 (centres undefined),-11.8% (inactive)
9,CCOc1ccc2sc(NS(=O)(=O)c3ccc(N)cc3)nc2c1,-15.8% (inactive)
10,Cc1cc(C(=O)COC(=O)CNC(=O)c2ccc(F)cc2)c(C)n1Cc1ccco1,10% (inactive)
11,CCOc1ccc(C2C(C#N)=C(N)N(N(C)C)C3=C2C(=O)CCC3)cc1 (centres undefined),6.79% (inactive)
12,Cc1cc([N+](=O)[O-])c(-c2ccc(/C=N/n3cnnc3)o2)cc1Cl,12.9% (inactive)
13,CCOC(=O)c1c(-c2ccccc2)oc2ccc(OCC(N)=O)cc12,-0.28% (inactive)
14,Cc1ccc(N=C2NC(=O)/C(=C/C=C/c3ccco3)S2)cc1C,60.8% (active)
15,CC(=O)c1cccc(NC(=S)N2CCN(S(C)(=O)=O)CC2)c1,-3.09% (inactive)
16,COc1ccc(S(=O)(=O)N(C)CC(=O)N2CCCC2)cc1,-9.23% (inactive)
17,O=C(N/N=C/c1ccco1)c1ccc(C(=O)N/N=C/c2ccco2)o1,-3.79% (inactive)
18,Cc1ccc(S(=O)(=O)NCCSc2ccccc2)cc1[N+](=O)[O-],-4.6% (inactive)
19,Cc1ccc(-c2n[nH]c(=S)n2/N=C/c2cc3c(cc2[N+](=O)[O-])OCO3)cc1,8.58% (inactive)
20,CN(C)c1ccc(N/C=C/C(=O)C(F)(F)F)cc1,47.6% (active)
21,Oc1oc(-c2ccccc2Br)nc1/C=N/c1ccccn1,-6.78% (inactive)
22,Cc1ccccc1Nc1nnc(SCC(=O)c2cc3ccccc3o2)s1,47.4% (active)

# Source: PubChem BioAssay AID1800 (The Scripps Research Institute Molecular Screening Center, 2009)
